MIC, Cure rate and survival data for two compounds are collected here from ChEMBL document CHEMBL1128448, “Synthesis and antifungal activity of new azole derivatives containing an N-acylmorpholine ring” (1995).

Converted amounts (≈) assume the structure as drawn.

What all share (assay type): functional
The subject of test [1] is Candida albicans. Briefly: In vivo evaluation of minimum inhibitory concentration against Candida albicans 406. The gist of the method:
(§1)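 Broth macrodilution MIC following NCCLS M27-P, in RPMI-1640 buffered with 0.165 M MOPS. Fluconazole was dissolved in water and other drugs in DMSO. C. parapsilosis ATCC 22019 served as the reference strain in every run. MIC was the lowest concentration giving turbidity at or below the 80% inhibition standard.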

The subject of test [2] is Candida albicans. As to the kind of experiment: In vivo evaluation of minimum inhibitory concentration against Candida albicans 60. The gist of the method:
as §1

Test [3] relates to Candida tropicalis. As to the kind of experiment: In vivo Evaluation of minimum inhibitory concentration against Candida tropicalis 2.11. The gist of the method: (§2)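 Stocks are 800 μg/mL in 50% ethanol. Each plate gets 10 μL of inoculum at 10^5 cfu/mL. Incubation at 25 °C, 48 h for yeasts and 120 h for dermatophytes and molds. Organisms are ATCC strains or clinical isolates.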

Test [4] deals with Kluyveromyces marxianus. As to the kind of experiment: In vivo Evaluation of minimum inhibitory concentration against Candida pseudotropicalis 13. To be noted: Kluyveromyces marxianus; read-out: MIC. The gist of the method: as §2
Test [5] concerns Rattus norvegicus. As to the kind of experiment: In vivo evaluation of antifungal activity against vaginal candidosis in rat at dose 0.1 mg/kg on 10th day. The gist of the method: (§3)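 Groups of 10 female Wistar rats given estradiol 25 mg/kg sc on day -5, then vaginally inoculated with C. albicans on day 0. Infection is confirmed by culture of day-3 swabs. Compound is dosed orally once daily on days 3–5; controls get vehicle. Cure is scored by culture of vaginal swabs taken on days 10 and 15.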

Test [6] relates to Rattus norvegicus. As to the kind of experiment: In vivo evaluation of antifungal activity against vaginal candidosis in rat at dose 0.1 mg/kg on 15th day. The gist of the method: as §3
Test [7] deals with Rattus norvegicus. As to the kind of experiment: In vivo evaluation of antifungal activity against vaginal candidosis in rat at dose 0.25 mg/kg on 10th day. In a few lines: (§4)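 Groups of 10 female Wistar rats given estradiol 25 mg/kg sc on day -5, infected intravaginally with C. albicans by sterile swab on day 0; infection confirmed on day 3 by swab culture (TSB, then Sabouraud agar). Oral dosing once daily on days 3, 4, 5; vehicle controls. Vaginal swabs cultured on days 10 and 15; read-out % cured (culture-negative).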

Test [8] relates to Rhodotorula mucilaginosa. As to the kind of experiment: In vivo Evaluation of minimum inhibitory concentration against Rhodotorula rubra 16. The note with it: in the assay text read “In vitro” for “In vivo”. The gist of the method: as §2
Test [9] has as its system Nakaseomyces glabratus. As to the kind of experiment: In vivo Evaluation of minimum inhibitory concentration against Torulopsis glabrata 78. To be noted: in the assay text read “In vitro” for “In vivo”. The gist of the method: as §2
For test [10], the system named is Rattus norvegicus. As to the kind of experiment: In vivo evaluation of antifungal activity against vaginal candidosis in rat at dose 0.25 mg/kg on 15th day. In a few lines: as §4
For test [11], the system named is Candida albicans. Briefly: […] Evaluation of minimum inhibitory concentration against Candida albicans 406. In a few lines:
as §2

Test [12] deals with Candida albicans. As to the kind of experiment: […] Evaluation of minimum inhibitory concentration against Candida albicans 60. The gist of the method:
as §2

Test [13] relates to Candida tropicalis. Briefly: In vitro evaluation of minimum inhibitory concentration against Candida tropicalis 2.11. To be noted: Candida tropicalis; read-out: MIC. In a few lines:
as §2

Test [14] concerns Mus sp. As to the kind of experiment: In vivo evaluation of % survival rate after peroral administration on 3rd day at dose 2.5 mg/kg. The note with it: Mus sp., po.
The test system of test [15] is Mus musculus. As to the kind of experiment: In vivo evaluation of % survival rate after peroral administration on 3rd day at dose 20 mg/kg. The note with it: route oral.
Test [16] relates to Mus musculus. Briefly: In vivo evaluation of % survival rate after peroral administration on 3rd day at dose 5 mg/kg. The note with it: route oral.
Test [17] has as its system Mus musculus. As to the kind of experiment: In vivo evaluation of % survival rate after peroral administration on 5th day at dose 10 mg/kg. To be noted: route oral.
The subject of test [18] is Mus sp. Briefly: In vivo evaluation of % survival rate after peroral administration on 5th day at dose 2.5 mg/kg. The note with it: Mus sp., po.
Test [19] has as its system Mus musculus. Briefly: In vivo evaluation of % survival rate after peroral administration on 5th day at dose 20 mg/kg. To be noted: route oral.
Test [20] has as its system Mus musculus. As to the kind of experiment: In vivo evaluation of % survival rate after peroral administration on 5th day at dose 5 mg/kg. The note with it: route oral.
Test [21] concerns Mus musculus. As to the kind of experiment: In vivo evaluation of % survival rate after peroral administration on 7th day at dose 10 mg/kg. The note with it: route oral.
Test [22] concerns Mus sp. As to the kind of experiment: In vivo evaluation of % survival rate after peroral administration on 7th day at dose 2.5 mg/kg. To be noted: Mus sp., po.
The test system of test [23] is Mus musculus. Briefly: In vivo evaluation of % survival rate after peroral administration on 7th day at dose 20 mg/kg. To be noted: route oral.
In test [24] the test system is Mus musculus. Briefly: In vivo evaluation of % survival rate after peroral administration on 9th day at dose 10 mg/kg. The note with it: route oral.
Test [25] concerns Mus sp. Briefly: In vivo evaluation of % survival rate after peroral administration on 9th day at dose 2.5 mg/kg. The note with it: Mus sp., po.
Test [26] concerns Mus musculus. As to the kind of experiment: In vivo evaluation of % survival rate after peroral administration on 9th day at dose 20 mg/kg. The note with it: route oral.
For test [27], the system named is Mus musculus. Briefly: In vivo evaluation of % survival rate after peroral administration on 9th day at dose 5 mg/kg. The note with it: route oral.
The test system of test [28] is Rattus norvegicus. Briefly: In vivo evaluation of antifungal activity against vaginal candidosis in rat at dose 0.5 mg/kg on 10th day. The gist of the method:
(§5)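 Female Wistar rats, 10 per group, received estradiol 25 mg/kg sc on day -5. On day 0 they were infected intravaginally with C. albicans by sterile swab. Infection was confirmed on day 3 by culturing the swab in TSB and then on Sabouraud agar. Oral dosing was once daily on days 3, 4 and 5; controls got vehicle only. Vaginal swabs taken on days 10 and 15 were cultured and read the next day.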

Test [29] relates to Rattus norvegicus. As to the kind of experiment: In vivo evaluation of antifungal activity against vaginal candidosis in rat at dose 0.5 mg/kg on 15th day. The gist of the method: as §5
Test [30] deals with Rattus norvegicus. Briefly: In vivo evaluation of antifungal activity in against vaginal candidosis in rat at dose 0.25 mg/kg on 10th day. In a few lines: as §4
Test [31] concerns Nakaseomyces glabratus. As to the kind of experiment: In vitro evaluation of minimum inhibitory concentration against Torulopsis glabrata 78. To be noted: Nakaseomyces glabratus; read-out: MIC. In a few lines:
as §2

Test [32] relates to Rhodotorula mucilaginosa. As to the kind of experiment: In vitro evaluation of minimum inhibitory concentration against Rhodotorula rubra 16. The note with it: Rhodotorula mucilaginosa; read-out: MIC. In a few lines:
as §2

Test [33] deals with Kluyveromyces marxianus. Briefly: In vitro evaluation of minimum inhibitory concentration against Candida pseudotropicalis 13. The note with it: Kluyveromyces marxianus; read-out: MIC. In a few lines: as §2
The subject of test [34] is Mus musculus. Briefly: In vivo evaluation of % survival rate after peroral administration on 3rd day at dose 10 mg/kg. To be noted: route oral.
In test [35] the test system is Mus musculus. As to the kind of experiment: In vivo evaluation of % survival rate after peroral administration on 7th day at dose 5 mg/kg. The note with it: route oral.

Broadly, the MIC is the lowest concentration found to suppress growth. Consider `C[C@H]1N(C(=O)c2ccc(C(F)(F)F)cc2)C[C@H](O)O[C@@]1(Cn1cncn1)c1ccc(F)cc1F` (stereo in doubt; (-)-39a), for which the minimum inhibitory concentration (MIC) in [1] is 1.25 µg/mL (≈ 2.59 µM); in test [2], 2.5 µg/mL (≈ 5.18 µM); in test [3], 40 µg/mL (≈ 82.9 µM); in test [4], 20 µg/mL (≈ 41.5 µM); in test [8] it was more than 80 µg/mL; in test [9] it was more than 80 µg/mL. Also, the Cure rate in test [5] is given as 30%; in test [6] it was 50%; in [7] it was 95%; in test [10], 100%.
On to `OC(Cn1cncn1)(Cn1cncn1)c1ccc(F)cc1F` [FLUCONAZOLE], for which the MIC was 2.5 µg/mL (≈ 8.16 µM) in test [11]; 2.5 µg/mL (≈ 8.16 µM) in [12]; 80 µg/mL (≈ 261 µM) in test [13]; more than 80 µg/mL in test [31]; more than 80 µg/mL in test [32]; 80 µg/mL (≈ 261 µM) in [33]. Besides, the survival at 2.5 mg/kg worked out at 100% in [14], 100% in test [18], 95% in [22] and 70% in test [25]. For the same compound, the survival at 20 mg/kg is 100% in test [15], 100% in [19], 98% in test [23] and 75% in test [26]. The survival at 5 mg/kg in [16] turned out to be 100%; in [20], 100%; in [27], 40%; in test [35], 90%. The survival at 10 mg/kg came to 100% in test [17], 80% in test [21], 60% in [24] and 100% in test [34]. The Cure rate in test [28] is given as 20%; in test [29] it was 20%; in [30], 10%; in test [10], 25%.
